# The source made the active and inactive calls. No cut-off for these calls is given here.
# Key:
# [1] = Evaluated for antidepressant activity by its ability to inhibit tetrabenazine-induced (TBZ) ptosis in mice; type: functional; details: Mus musculus
# Summary of the method: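 Mice given tetrabenazine to induce ptosis; inhibition of ptosis scored. Compounds were screened at 20 mg/kg ip. […] ">20" marks activity at the 20 mg/kg ip screening dose without a dose-response run.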
# Mus musculus = species: Mus musculus; assay: Evaluated for antidepressant activity by its ability to inhibit tetrabenazine-induced (TBZ) ptosis in mice; Inactive; type: functional, organism-based
Compound,ED50 [1],ED50 (Mus musculus)
CCCNCC(=O)N1c2ccccc2N2CCc3cccc(c32)C1C (stereo unspecified),> 20 mg/kg,–
Br.CC1c2cccc3c2N(CC3)c2ccccc2N1CCN(C)C (stereo unspecified),5 mg/kg,–
CNCCC(=O)N1c2ccccc2N2CCc3cc(Cl)cc(c32)C1C (stereo unspecified),–,inactive
CNCC(=O)N1c2ccccc2N2CCc3cc(Cl)cc(c32)C1C (stereo unspecified),–,inactive
Br.Br.CNCCCN1Cc2cccc3c2N(CC3)c2ccccc21,1.5 mg/kg,–
CN(C)CCC(=O)N1Cc2cccc3c2N(CC3)c2ccccc21,> 20 mg/kg,–
CC1c2cc(Cl)cc3c2N(CC3)c2ccccc2N1C(=O)CN(C)C (stereo unspecified),–,inactive
Br.Br.CNCCN1c2ccccc2N2CCc3cccc(c32)C1C (stereo unspecified),8 mg/kg,–
CNCCC(=O)N1c2ccccc2N2CCc3cccc(c32)C1C (stereo unspecified),4 mg/kg,–
CNCCCN1c2ccccc2N2CCc3cc(Cl)cc(c32)C1C (stereo unspecified),–,inactive
CNCCN1Cc2cccc3c2N(CC3)c2ccccc21.O=C(O)C(=O)O,> 20 mg/kg,–
CNCCN1c2ccccc2N2CCc3cc(Cl)cc(c32)C1C (stereo unspecified),–,inactive
CN(C)CCC=C1c2ccccc2CCc2ccccc21 [AMITRIPTYLINE],4.5 mg/kg,–
CCCNCCC(=O)N1c2ccccc2N2CCc3cccc(c32)C1C.Cl (stereo unspecified),> 20 mg/kg,–
CN(C)CCN1c2ccccc2N2CCc3cccc(c32)C1CCc1ccccc1.O=C(O)C(=O)O (stereo unspecified),> 20 mg/kg,–
CNCC(=O)N1Cc2cccc3c2N(CC3)c2ccccc21,> 20 mg/kg,–

Compound,ED50 [1],ED50 (Mus musculus)
CN(C)CC(=O)N1Cc2cccc3c2N(CC3)c2ccccc21,> 20 mg/kg,–
CN(C)CCC(=O)N1c2ccccc2N2CCc3cccc(c32)C1C1CCCCC1.Cl (stereo unspecified),> 20 mg/kg,–
Br.Br.CCCNCCN1c2ccccc2N2CCc3cccc(c32)C1C (stereo unspecified),> 20 mg/kg,–
CC1c2cccc3c2N(CC3)c2ccccc2N1C(=O)CN(C)C (stereo unspecified),13.5 mg/kg,–
CC1c2cccc3c2N(CC3)c2ccccc2N1C(=O)CCN1CCN(c2ccccc2)CC1 (stereo unspecified),> 20 mg/kg,–
CN(C)CCCN1Cc2cccc3c2N(CC3)c2ccccc21.Cl.Cl,16 mg/kg,–
CNCCCN1c2ccccc2N2CCc3cccc(c32)C1C.Cl.Cl (stereo unspecified),9.5 mg/kg,–
CC1c2cccc3c2N(CC3)c2ccccc2N1C(=O)CCCN(C)C.Cl (stereo unspecified),> 20 mg/kg,–
CCN(CC)CCC(=O)N1c2ccccc2N2CCc3cccc(c32)C1C (stereo unspecified),> 20 mg/kg,–
Br.Br.CC1c2cccc3c2N(CC3)c2ccccc2N1CCN (stereo unspecified),2.2 mg/kg,–
CC1c2cccc3c2N(CC3)c2ccccc2N1C(=O)CCN(C)C (stereo unspecified),16 mg/kg,–
CC1c2cccc3c2N(CC3)c2ccccc2N1C(=O)CCN1CCCCC1 (stereo unspecified),> 20 mg/kg,–
CNCC(=O)N1c2ccccc2N2CCc3cccc(c32)C1C (stereo unspecified),2 mg/kg,–
CC1c2cc(Cl)cc3c2N(CC3)c2ccccc2N1C(=O)CCN(C)C (stereo unspecified),–,inactive
CNCCCN1c2ccccc2CCc2ccccc21 [DESIPRAMINE],1.5 mg/kg,–
